Data from ChEMBL document CHEMBL1143227, “Design, synthesis, and in vitro activity of peptidomimetic inhibitors of myeloid differentiation factor 88” (J Med Chem, 2008).
Active and inactive are the calls of the source. The rule behind the calls is not given here.

How the values were obtained:
[1] = molecular target: Myeloid differentiation primary response protein MyD88 (Homo sapiens) (UniProt Q99836); assay: Inhibition of MyD88 homodimerization by yeast two-hybrid assay
Procedure, shortened: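 Yeast AH109 is cotransformed with AD-MyD88 and BD-MyD88, grown overnight at 30 °C in SGd/-Leu/-Trp, then diluted 1/20 into SGd/-Ade/-His/-Leu/-Trp with compound at a final 100 µM in oxygen-sensor plates. Growth at 30 °C is read by fluorescence (ex 485/em 630 nm, bottom read) every 90 min for 25 readings. Signal is normalized to initial well fluorescence, and growth curves are described by seven curve parameters.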

HeLa [2] = assay: Inhibition of IL-1-alpha-induced NF-kappaB activation in human HeLa cells at 100 uM; format: functional
Procedure, shortened: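 HeLa cells are grown in EMEM with 2 mM glutamine, 1% nonessential amino acids, 7.5% FBS and pen/strep. They are seeded at 3 × 10⁵/well, left overnight, then switched to serum-free EMEM. Compound (DMSO, final 100 µM) is added for 6 h at 37 °C, then recombinant human IL-1 5 ng/mL for 30 min. Activated p65 in about 10 µg lysate protein is read by TransAM colorimetric ELISA (A450). % inhibition uses stimulated and unstimulated controls with and without compound.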

Mus musculus = assay: Decrease in IL-1-beta-dependent IL6 production in mouse at 50 to 200 mg/kg; format: functional, organism-based
HeLa [3] = assay: Inhibition of IL-1-alpha-induced NF-kappaB activation in human HeLa cells at 8 uM; format: functional
HeLa [4] = assay: Inhibition of IL-1-alpha-induced NF-kappaB activation in human HeLa cells at 4 uM; format: functional
HeLa [5] = assay: Toxicity against human HeLa cells at 10 uM by MTT assay; format: cell-based
HeLa [6] = assay: Toxicity against human HeLa cells at 8 uM by MTT assay; format: cell-based
HeLa [7] = assay: Toxicity against human HeLa cells at 4 uM by MTT assay; format: cell-based
HeLa [8] = assay: Inhibition of IL-1-alpha-induced NF-kappaB activation in human HeLa cells at 20 uM; format: functional
HeLa [9] = assay: Inhibition of IL-1-alpha-induced NF-kappaB activation in human HeLa cells at 10 uM; format: functional
HeLa [10] = assay: Toxicity against human HeLa cells at 20 uM by MTT assay; format: cell-based

Sequence of Myeloid differentiation primary response protein MyD88 (Homo sapiens) (Q99836 whole entry): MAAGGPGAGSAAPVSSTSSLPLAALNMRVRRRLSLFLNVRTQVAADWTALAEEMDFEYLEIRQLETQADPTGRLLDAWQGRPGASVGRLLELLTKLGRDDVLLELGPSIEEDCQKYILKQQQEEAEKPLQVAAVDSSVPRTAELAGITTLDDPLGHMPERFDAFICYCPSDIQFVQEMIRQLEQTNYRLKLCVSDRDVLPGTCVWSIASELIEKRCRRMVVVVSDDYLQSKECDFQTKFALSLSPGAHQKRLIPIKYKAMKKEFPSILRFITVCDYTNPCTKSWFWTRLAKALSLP

| Activity [1] | SMILES | inhibition at 100 µM (HeLa [2]) [%] | further results |
| --- | --- | --- | --- |
| Active | NC(=O)CN1CCC[C@]2(CCCN2C(=O)CCNC(=O)c2ccc(NC(=O)Cc3cccc4ccccc34)cc2)C1=O | 18 |  |
|  | CC(C)[C@H](NC(=O)CCc1ccccc1)C(=O)N1CCCC1 | 31 |  |
| Active | NC(=O)[C@H]1CCS[C@@H]2C[C@]3(CCCN3C(=O)Cc3ccc(NC(=O)COc4ccc(Cl)cc4Cl)cc3)C(=O)N12 | 26 | Activity (Mus musculus): Active |
| Active | NC(=O)[C@H]1CCS[C@@H]2C[C@]3(CCCN3C(=O)c3nc(NC(=O)COc4ccc(Cl)cc4)n[nH]3)C(=O)N12 | 17 |  |
|  | CC(C)(C)c1ccc(S(=O)(=O)/C=C/C#N)cc1 [BAY-11-7085] |  | inhibition at 8 µM (HeLa [3]): 35%; inhibition at 4 µM (HeLa [4]): 0%; Activity (HeLa [5]): 4%; Activity (HeLa [6]): 0%; Activity (HeLa [7]): 0%; inhibition at 20 µM (HeLa [8]): 65%; inhibition at 10 µM (HeLa [9]): 44%; Activity (HeLa [10]): 41% |
| Active | N=C(N)NCCCCNC(=O)c1ccc2cc(NC(=O)CN3C(=O)[C@@H]4C[C@@H](O)CN4C(=O)c4ccccc43)ccc2c1 | 24 |  |
| Active | Cc1cnc(C(=O)Nc2ccc(C(=O)NCCC(=O)N3CCC[C@]34C[C@H]3SCC[C@H](C(N)=O)N3C4=O)cc2)cn1 | 23 |  |
